The test system of data set [1] is Mus musculus. The experiment in a line: Neurotoxicity in Swiss albino mouse at 300 mg/kg, ip after 0.5 hrs. It counts as toxicity, organism-based. On the set-up: dose 300 mg/kg, route intraperitoneal. The note with it: in vivo.
Data set [2] in a line: Neurotoxicity in ip dosed Swiss albino mouse after 4 hrs. The format is toxicity, organism-based. The note with it: in vivo. An outline of the steps:
(§1)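 Albino mice of either sex (25–30 g), 6 per group, received i.p. doses of 30, 100 and 300 mg/kg in polyethylene glycol. Trained mice were tested on the rotorod at 0.5 h and 4.0 h. Neurotoxicity was failure to keep balance on the rod for at least 1 min in each trial. The value recorded is the minimum dose affecting half or more of the mice.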

Data set [3] has as its system Mus musculus. As to the kind of experiment: Anticonvulsant activity in ip dosed Swiss albino mouse assessed as inhibition of maximum electric shock-induced motor impairment after 4 hrs. It counts as functional. The note with it: read-out: MED.
The test system of data set [4] is Mus musculus. As to the kind of experiment: Anticonvulsant activity in ip dosed Swiss albino mouse assessed as inhibition of PTZ-induced motor impairment after 0.5 hrs. The format is functional. The note with it: read-out: MED. An outline of the steps:
(§2)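 Albino mice of either sex (25–30 g), 6 per group, dosed i.p. in polyethylene glycol at 30, 100 or 300 mg/kg. Subcutaneous pentylenetetrazole was given at 0.5 h or 4.0 h, and mice were watched for 30 min. Protection meant no threshold seizure (single clonic spasm episode of at least 5 s). The value is the minimum dose protecting half or more.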

Data set [5] deals with Mus musculus. The experiment in a line: Anticonvulsant activity in ip dosed Swiss albino mouse assessed as inhibition of maximum electric shock-induced motor impairment after 0.5 hrs. To be noted: read-out: MED. The format is functional.
Data set [6] deals with Mus musculus. The experiment in a line: Anticonvulsant activity in ip dosed Swiss albino mouse assessed as inhibition of PTZ-induced motor impairment after 4 hrs. The note with it: read-out: MED. It counts as functional. An outline of the steps: as §2
For data set [7], the system named is Mus musculus. As to the kind of experiment: Neurotoxicity in Swiss albino mouse at 300 mg/kg, ip after 4 hrs. The format is toxicity, organism-based. On the set-up: dose 300 mg/kg, route intraperitoneal. To be noted: in vivo.
In data set [8] the test system is Mus musculus. The experiment in a line: Anticonvulsant activity in Swiss albino mouse assessed as inhibition of PTZ-induced motor impairment at 300 mg/kg, ip after 4 hrs. On the set-up: dose 300 mg/kg. The format is functional, organism-based. In short, it runs like this:
(§3)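 Albino mice of either sex (25–30 g), 6 per group. Test compound was given i.p. in polyethylene glycol at 30, 100 or 300 mg/kg, and subcutaneous pentylenetetrazole challenge followed 0.5 h or 4.0 h later. Activity was scored as protection in half or more of the mice.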

The subject of data set [9] is Mus musculus. The experiment in a line: Anticonvulsant activity in Swiss albino mouse assessed as inhibition of PTZ-induced motor impairment at 300 mg/kg, ip after 0.5 hrs. The format is functional, organism-based. The arrangement: dose 300 mg/kg. In short, it runs like this: as §3
The nature of data set [10]: Neurotoxicity in ip dosed Swiss albino mouse after 0.5 hrs. It counts as toxicity, organism-based. The note with it: in vivo. In short, it runs like this:
as §1

Activity calls are given as the source filed them.

For the compound `Cc1ccc(-n2c(Nc3nc(-c4ccc(Br)cc4)cs3)n[nH]c2=S)cc1`, the Activity entry in the data set with Mus musculus [1] is given as “Non-toxic”. For the same compound, in data set [2], the MTD at 4 h amounted to 100 mg/kg. For the same compound, the minimal effective dose in the data set with Mus musculus [3] is 300 mg/kg; in the data set with Mus musculus [4], 300 mg/kg; in the data set on Mus musculus [5], 100 mg/kg; in the data set on Mus musculus [6], 300 mg/kg.

`COc1ccccc1-n1c(Nc2nc(-c3ccccc3)cs2)n[nH]c1=S`: the Activity entry with Mus musculus [1] and with Mus musculus [7] was “Non-toxic” each time. The minimal effective dose in the data set with Mus musculus [3] was 300 mg/kg; in the data set with Mus musculus [5] it was 100 mg/kg. The inhibition result with Mus musculus [8] and in the data set on Mus musculus [9] was “inactive” each time.

As for `S=c1[nH]nc(Nc2nc(-c3ccc(Br)cc3)cs2)n1-c1ccccc1`, the Activity entry with Mus musculus [1] is “Non-toxic”. Also, the MTD at 4 h in [2] was 300 mg/kg. Moreover, the minimal effective dose with Mus musculus [3] turned out to be 300 mg/kg. Also, the inhibition result with Mus musculus [8] and in the data set with Mus musculus [9] was “inactive” throughout.

On to `COc1ccc(-n2c(Nc3nc(-c4ccc([N+](=O)[O-])cc4)cs3)n[nH]c2=S)cc1`, for which the Activity result with Mus musculus [1] was “Non-toxic”. In data set [2], this compound yielded an MTD at 4 h of 300 mg/kg. Moreover, the values for the minimal effective dose with Mus musculus [3], in the data set with Mus musculus [5] and with Mus musculus [6] were 300 mg/kg, 100 mg/kg and 300 mg/kg, respectively. Moreover, the inhibition result in the data set with Mus musculus [9] was “inactive”.

As for `Cc1ccc(-n2c(Nc3nc(-c4ccc(Cl)cc4)cs3)n[nH]c2=S)cc1`, the Activity entry with Mus musculus [1] is “Non-toxic”. The same compound displayed an MTD at 4 h in data set [2] of 300 mg/kg. For the same compound, the minimal effective dose in the data set with Mus musculus [3] and in the data set with Mus musculus [5] was 300 mg/kg each time. The inhibition result in the data set on Mus musculus [8] and in the data set on Mus musculus [9] was “inactive” each time.

`COc1ccc(-n2c(Nc3nc(-c4ccc(Br)cc4)cs3)n[nH]c2=S)cc1`: the Activity result with Mus musculus [1] and in the data set on Mus musculus [7] was “Non-toxic” in each case. The minimal effective dose with Mus musculus [3] and in the data set with Mus musculus [5] was 300 mg/kg each time. The inhibition entry with Mus musculus [8] and in the data set with Mus musculus [9] was “inactive” throughout.

For the compound `COc1ccccc1-n1c(Nc2nc(-c3ccc([N+](=O)[O-])cc3)cs2)n[nH]c1=S`, in data set [2], the MTD at 4 h is 300 mg/kg. Also, the minimal effective dose with Mus musculus [3] and in the data set with Mus musculus [5] was 100 mg/kg throughout. Moreover, the inhibition result in the data set with Mus musculus [8] and in the data set with Mus musculus [9] was “inactive” throughout. The MTD at 0.5 h in data set [10] was determined as 100 mg/kg.

`COc1ccccc1-n1c(Nc2nc(-c3ccc(Cl)cc3)cs2)n[nH]c1=S`: the minimal effective dose in the data set on Mus musculus [3], with Mus musculus [4] and in the data set on Mus musculus [5] was 100 mg/kg each time. Also, in the data set with Mus musculus [7], the Activity entry is “Non-toxic”. Besides, the inhibition entry with Mus musculus [8] is “inactive”. Also, the MTD at 0.5 h in data set [10] is 300 mg/kg.

In turn, `COc1ccccc1-n1c(Nc2nc(-c3ccc(Br)cc3)cs2)n[nH]c1=S` returned an MTD at 4 h in data set [2] of 300 mg/kg. The minimal effective dose with Mus musculus [3] and in the data set with Mus musculus [5] was 300 mg/kg in each case. Moreover, the inhibition result with Mus musculus [8] and in the data set on Mus musculus [9] was “inactive” throughout. Further, the MTD at 0.5 h in [10] worked out at 100 mg/kg.

With `COc1ccc(-n2c(Nc3nc(-c4ccccc4)cs3)n[nH]c2=S)cc1`, the Activity result in the data set with Mus musculus [1] and with Mus musculus [7] was “Non-toxic” throughout. The results for the minimal effective dose in the data set on Mus musculus [3], in the data set on Mus musculus [5] and in the data set on Mus musculus [6] were 100 mg/kg, 100 mg/kg and 300 mg/kg, respectively. The inhibition entry with Mus musculus [9] was “inactive”.

For the compound `Cc1ccc(-n2c(Nc3nc(-c4ccc([N+](=O)[O-])cc4)cs3)n[nH]c2=S)cc1`, the MTD at 4 h in data set [2] came to 100 mg/kg. Besides, the results for the minimal effective dose with Mus musculus [3], with Mus musculus [4] and in the data set on Mus musculus [5] were 300 mg/kg, 300 mg/kg and 100 mg/kg, respectively. In addition, in the data set with Mus musculus [8], the inhibition entry was “inactive”. This compound also yielded an MTD at 0.5 h in data set [10] of 100 mg/kg.

(Values after ChEMBL document CHEMBL1157042, “Triazole incorporated thiazoles as a new class of anticonvulsants: design, synthesis and in vivo screening” (Eur J Med Chem, 2010).)
